Jurkat NFkB inh = inhibitors of induced NF-kB luciferase reporter, primary screen, TCR NF-kB activation inhibitor project, cell-based, luminescence, uHTS | Jurkat, PMA/ionomycin-induced NF-kB luciferase reporter | inhibition, % at 4 µM | 0.53% of 330,000 active | AID 435003, 2010; in the data active means inhibition above about 50%
GPR7 antagonist = GPR7 receptor antagonists, primary screen, cell-based, fluorescence, single concentration. GPR7-expressing cells, fluorescence antagonist assay. inhibition, % at 4.4 µM. 1.1% of 290,000 active. AID 1861, 2009; in the data active means inhibition above about 16%, passing the limit was not always enough;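 further: cells stimulated with the agonist NPW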
Target sequence (P48145 whole entry, looked up): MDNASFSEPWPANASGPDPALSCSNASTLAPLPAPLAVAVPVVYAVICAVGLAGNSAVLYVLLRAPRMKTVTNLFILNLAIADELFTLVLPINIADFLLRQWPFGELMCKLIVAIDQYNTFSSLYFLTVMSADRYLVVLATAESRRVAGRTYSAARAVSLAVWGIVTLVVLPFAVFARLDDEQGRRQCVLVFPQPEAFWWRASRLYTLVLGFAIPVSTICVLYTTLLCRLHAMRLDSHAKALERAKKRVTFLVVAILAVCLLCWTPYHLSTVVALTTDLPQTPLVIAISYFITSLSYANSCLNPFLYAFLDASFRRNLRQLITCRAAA
697 NFkB inh = inhibitors of PMA/ionomycin-induced NF-kB reporter, 697 cells, primary screen, B-cell NF-kB inhibitor project, cell-based, luminescence, uHTS. inhibition, % at 4 µM. 0.33% of 330,000 active. 697 B-cell NF-kB luciferase reporter, 16 h; in the data active means inhibition above about 35%
T cruzi inh = inhibitors of intracellular T. cruzi growth, primary screen, luminescence, NIH3T3 host cells; T. cruzi beta-gal in NIH3T3, 90 h; inhibition, % (test concentration not listed); 1.4% of 300,000 active; AID 1885, 2009;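 active means mean inhibition across valid replicates above about 55%, limit read from the data; inconclusive means mean below that limit but half or more replicates reach it; inactive means mean below it, under half of replicates reach it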;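 further: signal also drops with host cell toxicity which is not excluded here; higher percent means less beta-gal luminescence so fewer parasites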
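Test system: β-gal T. cruzi (Tulahuen C4) inside NIH/3T3 cells / Quantity: 5,000 cells/well / Measured by: luminescence from GalScreen with 0.05% NP40, read after 60 min / Medium: DMEM plus 2% FBS / Measure: parasite load inhibition, % / Reagent: Tulahuen C4 trypomastigotes, 5000/well / Schedule: co-culture of at least 90 h after 3 h attachment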
HSF1 inh = HSF1 inhibitors in luciferase reporter cells, primary screen, cell-based, NIH3T3, luminescence; NIH3T3-HGL HSE-luciferase, MG132-induced, luminescence 8 h; hits give low values; activity change, negative = inhibition, % at 7.5 µM (by protocol); 0.77% of 300,000 active; AID 2098, 2009;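 active means more than half of replicate wells show activity change below -50%, luminescence cut by over half; inconclusive means some wells, but at most half, below -50%; inactive means no replicate well below -50%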;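 further: luciferase reports HSF-1 transcriptional activity via heat shock element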
HSF-1 act = HSF-1 activators, primary screen, NIH3T3-HGL cells, MG132 stress, luminescence, single point; NIH3T3-HGL HSF-1 luciferase reporter, 8 h; 100% = twice DMSO control signal; activation, % at 9 µM; 1.7% of 300,000 active; AID 504408, 2011;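 active means mean replicate activation of at least 50% with a set share of replicates each reaching 50%; inconclusive means only one of those two conditions met; inactive means mean below 50% and too few replicates reaching it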
Each line names hits and unclear results; the compound was inactive in the other large screens. Only some compounds are listed: those with a hit (about 4.8% of all), similar ones and a draw of the others.

Cc1nnc(SC(C)C(=O)Nc2ncc(Cl)cc2Cl)n1Cc1ccccc1 (stereo not given)	none
Cc1ccc(C)c(-c2nn(-c3cc(N4CCN(CCO)CC4)ccc3[N+](=O)[O-])c(=O)c3ccccc23)c1	T cruzi inh 60.8
COc1ccc(C(=O)c2ccc([N+](=O)[O-])cc2Cl)cc1	T cruzi inh 60.2
CCOc1ccc(CN2CCCC(N3CCN(c4ccc(OC)cc4)CC3)C2)cc1 (stereo not given)	T cruzi inh 58.6
COc1ccc(OCC(=O)Nc2ccc(N3CCN(C(=O)c4ccccc4C)CC3)cc2)cc1	none
COc1cccc(-c2csc(NC(=O)Nc3ccccc3)n2)c1	HSF1 inh -60.2
CCOC(=O)C(CC)Sc1ccc2nnc(-c3cccnc3)n2n1 (stereo not given)	HSF1 inh -72
Cc1sc(N/N=C/C=C/c2ccccc2)nc1-c1ccccc1	T cruzi inh 55.4
O=C(Nc1nc(-c2ccccn2)cs1)c1cc(Cl)ccc1[N+](=O)[O-]	T cruzi inh 63.8, HSF-1 act 69.7
COC(=O)C1=CN(Cc2ccc(OC)c(OC)c2)C=C(C(=O)OC)C1c1cccc(OC)c1OC	T cruzi inh 61
Cc1nn(S(=O)(=O)c2ccc(Cl)cc2)c(C)c1Sc1ccc([N+](=O)[O-])cc1	T cruzi inh 62 (no result: Jurkat NFkB inh, 697 NFkB inh)
CCc1nnc(NC(=O)CSc2ccc(-c3nc4ccc(C)cc4[nH]3)cn2)s1	HSF-1 act 68
NS(=O)(=O)c1cccc(NC(=O)CNC(=O)CC23CC4CC(CC(C4)C2)C3)c1	HSF1 inh -76.8
COc1ccc(N=Cc2ccc[nH]2)cc1	HSF1 inh -62
Clc1ncccc1-c1nnn(-c2ccccc2)n1	none
O=C(Nc1ncc(Cc2ccccc2Cl)s1)c1ccc(-c2cccc([N+](=O)[O-])c2)o1	T cruzi inh 59.5
CCOc1ccccc1Nc1nnc(SCc2nnc(-c3cc(OC)c(OC)c(OC)c3)o2)s1	HSF1 inh -73.9
CCCS(=O)(=O)c1nc(S(=O)(=O)c2ccc(C)cc2)c(N2CCC(C(N)=O)CC2)s1	none
O=C(COc1ccc(C(=O)c2ccccc2)cc1)Nc1ncccc1O	none
CCc1cccc(CC)c1NC(=O)/C(C#N)=C/c1ccccc1C(F)(F)F	HSF-1 act 83
CC(C)(C)N(NS(=O)(=O)c1ccc(F)cc1)c1ccccc1	HSF-1 act 56.6
Cc1ccc(C(=O)CSc2cnc3ccccc3n2)cc1C	none
CC(C)Cn1cnc2c(c(-c3ccccc3)c(-c3ccccc3)n2Cc2ccco2)c1=N	T cruzi inh 59.7
COc1ccc(OC(C)C(=O)Nc2ccc([N+](=O)[O-])cc2)cc1 (stereo not given)	none
COc1ccc(CCNC(=O)CSc2ccc(-c3ccco3)nn2)cc1	HSF1 inh -68.5
COc1ccc(NC(=O)CCN2CCN(S(=O)(=O)c3ccc(OC)cc3)CC2)cc1	HSF1 inh -91
COc1ccc(-c2nc(-c3ccccc3)c(-c3cc([N+](=O)[O-])ccc3C)[nH]2)cc1OC	none
Cc1cccc(NC2=C/C(=N/S(=O)(=O)c3cccs3)c3ccccc3C2=O)c1	none (no result: Jurkat NFkB inh, 697 NFkB inh, T cruzi inh, HSF1 inh, HSF-1 act)
Cc1cccc(Nc2c([N+](=O)[O-])c(=O)oc3ccccc23)c1	none
O=C(O)c1ccc(N/N=C/C2=Cc3ccccc3OC2)cc1	none
CCC[n+]1cn(/C(C(=S)Nc2cccc(Cl)c2C)=C(/[O-])c2ccc(OC)c(OC)c2)c2ccccc21	none (no result: HSF1 inh, HSF-1 act)
COc1cc(/C=C(\C#N)C(=O)Nc2cccc3ncccc23)ccc1O	HSF-1 act 63
CCn1c(=O)n(CCc2ccccc2)c(=O)c2c3c(sc21)CCCC3	none
O=C(O)c1cccc(N2C(=O)/C(=C/c3ccc([N+](=O)[O-])cc3)C=C2c2ccccc2)c1	HSF1 inh -71.7
Cc1ccc(NC(=O)N2CCCC2C(=O)Nc2c(C)cc(C)cc2C)cc1 (stereo not given)	HSF-1 act 57
CCCC(=O)Nc1ccc2oc(=O)ccc2c1	none
Nc1ccccc1-c1nc2ccccc2s1	HSF1 inh -71.3
O=C(N/N=C\c1ccc([N+](=O)[O-])o1)C1COc2ccccc2O1 (stereo not given)	T cruzi inh 61.2
COc1cc(OC)cc(C(=O)NNc2nc3cc4c(cc3s2)OCO4)c1	none
O=C(CN1C(=O)NC2(CCCc3ccccc32)C1=O)Nc1cccc(S(=O)(=O)N2CCCCC2)c1 (stereo not given)	HSF-1 act 58
CCc1c(C)c(C#N)c2nc3ccccc3n2c1NCCN(C)C	T cruzi inh 67.8
CCOc1ccc(-n2c(SCC)nc3c(c2=O)SCC3)cc1	none
COc1ccc(NC(=O)c2cc(-c3ccncc3)nc3ccc(Br)cc23)cc1OC	none
Cc1ccc(S(=O)(=O)N2CCCCC2CCNC(=O)C(=O)NCc2ccco2)cc1 (stereo not given)	none (no result: GPR7 antagonist)
COc1cc2oc3ccc(C#Cc4ccccn4)cc3c(=O)c2cc1OC	T cruzi inh 58.7 (no result: GPR7 antagonist)
O=C(O)C1=C[C@H](c2ccc(F)cc2)C[C@H](OCc2ccc(CO)cc2)O1	none (no result: GPR7 antagonist)
CC1(C)CC(=O)c2cnc(N3CCN(c4ccccc4)CC3)nc2C1	none
Cc1nn(-c2ccc(F)cc2)c2nc(N)c(C#N)c(-c3ccc(O)c(O)c3)c12	T cruzi inh 59
CCOc1ccc2nc(N(Cc3ccccc3)C(=O)CCNC(C)=O)sc2c1	HSF-1 act 56.7
COC(=O)[C@@]1(Cc2ccccc2)[C@H]2C(=O)N(C)C(=O)[C@H]2[C@H]2CN=C(SCc3ccc(C#N)cc3)N21	none (no result: Jurkat NFkB inh, GPR7 antagonist, T cruzi inh, HSF1 inh, HSF-1 act)
O=C(N/N=C/c1cc2c3c(c1O)CCCN3CCC2)c1ccccc1O	T cruzi inh 59 (no result: Jurkat NFkB inh, 697 NFkB inh)
CC(C)CNS(=O)(=O)c1cc(C(=O)OCC(=O)c2ccc3c(c2)OCCO3)c(Cl)cc1Cl	HSF-1 act 69
O=C(Nc1ncc(Cc2ccccc2Cl)s1)C1CCCO1 (stereo not given)	HSF-1 act 74.8
Cc1cc(-c2c(C)[nH]n(-c3ccccc3)c2=O)n[nH]1	none
COc1ccc(C2=NOC(C(=O)Nc3c(C)n(C)n(-c4ccccc4)c3=O)C2)cc1 (stereo not given)	none
NC(=O)c1cc(S(=O)(=O)NCc2cccc(Br)c2)cs1	none
O=C1CC(N2CCCCC2)C(=O)N1c1ccccc1 (stereo not given)	HSF1 inh -53.0
COc1ccc(NC(=O)Cc2ccccc2)cn1	none

Screening results deposited in PubChem by several laboratories.
